According to ChEMBL document CHEMBL1154352, “Toll-like receptor 7 selective synthetic oligoribonucleotide agonists: synthesis and structure-activity relationship studies” (J Med Chem, 2009):
The source made the active and inactive calls. The rule behind the calls is not given here.

Assays:
Homo sapiens [1] = organism: Homo sapiens; experiment: Immunostimulatory activity in human pDC assessed as induction of IL6 at 100 ug/ml after 24 hrs; format: functional
Procedure, shortened: (§1)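 Human pDCs plated at 1 × 10^6 cells/mL; compounds in PBS added, 37 °C for 24 h; supernatant cytokines/chemokines by human Luminex multiplex kit.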

PBMC [2] = experiment: Immunomodulatory activity in human PBMC assessed as induction of IL1-beta at 50 ug/ml after 24 hrs; format: functional, cell-based
Procedure, shortened: (§2)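 Human PBMCs plated at 5 × 10^6 cells/mL; compounds dissolved in PBS added at various concentrations, 37 °C for 24 h. Supernatant cytokines/chemokines quantified with human Luminex multiplex kit.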

PBMC [3] = experiment: Immunomodulatory activity in human PBMC assessed as induction of TNFalpha at 50 ug/ml after 24 hrs; format: functional, cell-based; procedure, shortened: as §2
Homo sapiens [4] = organism: Homo sapiens; experiment: Immunostimulatory activity in human pDC assessed as induction of IFNalpha at 100 ug/ml after 24 hrs; format: functional; procedure, shortened: as §1
Homo sapiens [5] = organism: Homo sapiens; experiment: Immunostimulatory activity in human mDC assessed as induction of IL6 at 100 ug/ml after 24 hrs; format: functional
Procedure, shortened: (§3)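 Human mDCs isolated from PBMCs by CD19+ B-cell depletion then BDCA1 positive selection; plated at 1 × 10^6 cells/mL, compounds in PBS, 37 °C for 24 h; supernatant cytokines by human Luminex multiplex. Representative of four independent experiments.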

Mus musculus = experiment: Immunomodulatory activity in C57BL/6 mouse assessed as induction of IL12 release at 25 mg/kg, sc after 2 hrs by ELISA; format: functional, organism-based; parameters: dose 25 mg/kg
Procedure, shortened: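 Female C57BL/6 wild-type mice, 5–8 weeks old, n=3; compounds given subcutaneously at 10 or 25 mg/kg. Retro-orbital blood at 2 h; serum cytokines by mouse Luminex multiplex or IL-12 ELISA.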

Homo sapiens [6] = organism: Homo sapiens; experiment: Immunostimulatory activity in human mDC assessed as induction of TNFalpha at 100 ug/ml after 24 hrs; format: functional; procedure, shortened: as §3
Homo sapiens [7] = organism: Homo sapiens; experiment: Ratio of human TLR7 activity to human TLR8 activity
Procedure, shortened: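 TLR7/TLR8 ratio computed from fold NF-κB (SEAP reporter) activation in HEK293 cells stably expressing human TLR7 versus TLR8, compounds at 50 μg/mL, 18 h exposure; representative of three independent experiments.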

PBMC [8] = experiment: Immunomodulatory activity in human PBMC assessed as induction of MIP1alpha at 50 ug/ml after 24 hrs; format: functional, cell-based; procedure, shortened: as §2
Homo sapiens [9] = organism: Homo sapiens; experiment: Immunostimulatory activity in human mDC assessed as induction of IFNalpha at 100 ug/ml after 24 hrs; format: functional; procedure, shortened: as §3
Homo sapiens [10] = organism: Homo sapiens; experiment: Immunostimulatory activity in human pDC assessed as induction of IP10 at 100 ug/ml after 24 hrs; format: functional; procedure, shortened: as §1
Homo sapiens [11] = organism: Homo sapiens; experiment: Immunostimulatory activity in human mDC assessed as induction of IL12 at 100 ug/ml after 24 hrs; format: functional; procedure, shortened: as §3
PBMC [12] = experiment: Immunomodulatory activity in human PBMC assessed as induction of IL10 after 24 hrs; format: functional, cell-based; procedure, shortened: as §2
PBMC [13] = experiment: Immunomodulatory activity in human PBMC assessed as induction of IFNalpha after 24 hrs; format: functional, cell-based; procedure, shortened: as §2
PBMC [14] = experiment: Immunomodulatory activity in human PBMC assessed as induction of IFNalpha at 50 ug/ml after 24 hrs; format: functional, cell-based; procedure, shortened: as §2
PBMC [15] = experiment: Immunomodulatory activity in human PBMC assessed as induction of MCP1 at 50 ug/ml after 24 hrs; format: functional, cell-based; procedure, shortened: as §2
PBMC [16] = experiment: Immunomodulatory activity in human PBMC assessed as induction of IL6 at 50 ug/ml after 24 hrs; format: functional, cell-based; procedure, shortened: as §2
PBMC [17] = experiment: Immunomodulatory activity in human PBMC assessed as induction of IP10 at 50 ug/ml after 24 hrs; format: functional, cell-based; procedure, shortened: as §2
PBMC [18] = experiment: Immunomodulatory activity in human PBMC assessed as induction of IP10 after 24 hrs; format: functional, cell-based; procedure, shortened: as §2
PBMC [19] = experiment: Immunomodulatory activity in human PBMC assessed as induction of IL12 at 50 ug/ml after 24 hrs; format: functional, cell-based; procedure, shortened: as §2
Homo sapiens [20] = organism: Homo sapiens; experiment: Immunostimulatory activity in human mDC assessed as induction of IP10 at 100 ug/ml after 24 hrs; format: functional; procedure, shortened: as §3
[21] = molecular target: T1, Toll-like receptor 7 (Homo sapiens) (UniProt Q9NYK1); experiment: Activation of human TLR7 expressed in HEK293XL assessed as fold induction of NF-kappaB activity at 50 ug/ml after 18 hrs by reporter gene assay relative to control
T1 sequence (whole entry): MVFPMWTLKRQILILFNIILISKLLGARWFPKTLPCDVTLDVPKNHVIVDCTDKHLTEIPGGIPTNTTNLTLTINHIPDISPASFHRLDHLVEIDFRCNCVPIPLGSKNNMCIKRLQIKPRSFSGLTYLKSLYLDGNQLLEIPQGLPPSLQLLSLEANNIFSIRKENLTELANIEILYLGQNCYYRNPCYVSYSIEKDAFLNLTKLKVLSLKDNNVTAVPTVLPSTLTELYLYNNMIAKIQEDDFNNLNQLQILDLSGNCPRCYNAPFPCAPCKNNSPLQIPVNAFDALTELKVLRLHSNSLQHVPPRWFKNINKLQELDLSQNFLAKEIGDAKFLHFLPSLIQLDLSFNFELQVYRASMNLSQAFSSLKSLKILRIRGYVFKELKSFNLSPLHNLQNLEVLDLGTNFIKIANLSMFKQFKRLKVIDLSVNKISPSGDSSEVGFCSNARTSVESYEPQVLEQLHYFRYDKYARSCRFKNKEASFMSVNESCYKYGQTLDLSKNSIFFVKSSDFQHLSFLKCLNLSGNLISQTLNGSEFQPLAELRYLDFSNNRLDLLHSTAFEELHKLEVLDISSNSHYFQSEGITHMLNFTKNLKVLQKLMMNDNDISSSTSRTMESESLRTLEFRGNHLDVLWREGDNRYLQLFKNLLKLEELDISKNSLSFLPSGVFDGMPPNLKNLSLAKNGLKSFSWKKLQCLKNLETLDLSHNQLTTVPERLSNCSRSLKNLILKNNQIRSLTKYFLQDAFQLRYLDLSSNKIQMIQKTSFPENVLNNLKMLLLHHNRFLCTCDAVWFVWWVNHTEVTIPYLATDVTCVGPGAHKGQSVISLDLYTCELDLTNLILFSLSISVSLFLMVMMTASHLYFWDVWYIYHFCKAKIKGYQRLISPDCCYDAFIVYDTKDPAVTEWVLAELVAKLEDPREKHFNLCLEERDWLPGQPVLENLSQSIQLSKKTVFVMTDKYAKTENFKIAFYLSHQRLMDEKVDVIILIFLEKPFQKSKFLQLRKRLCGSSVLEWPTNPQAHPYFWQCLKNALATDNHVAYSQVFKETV
Procedure, shortened: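 HEK293 cells stably expressing human TLR7 or TLR8, transiently transfected with SEAP reporter plasmid; medium replaced, SIMRA compounds added, 18 h incubation. Supernatant SEAP measured by QuantiBlue; expressed as fold increase in NF-κB activity over PBS control. Tabulated data at 50 μg/mL, representative of three independent experiments.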

PBMC [22] = experiment: Immunomodulatory activity in human PBMC assessed as induction of MIP1alpha after 24 hrs; format: functional, cell-based; procedure, shortened: as §2
PBMC [23] = experiment: Immunomodulatory activity in human PBMC assessed as induction of IL6 after 24 hrs; format: functional, cell-based; procedure, shortened: as §2
PBMC [24] = experiment: Immunomodulatory activity in human PBMC assessed as induction of MIP1beta at 50 ug/ml after 24 hrs; format: functional, cell-based; procedure, shortened: as §2

Question: How did the Activity (Homo sapiens [1]) turn out when `Nc1ccn([C@@H]2O[C@H](COP(=O)(S)O[C@H]3[C@@H](O)[C@H](n4cnc5c(N)ncnc54)O[C@@H]3COP(=O)(S)O[C@H]3[C@@H](O)[C@H](n4ccc5c(=O)[nH]c(N)nc54)O[C@@H]3COP(=O)(S)O[C@H]3[C@@H](O)[C@H](n4ccc(=O)[nH]c4=O)O[C@@H]3COP(=O)(S)O[C@H]3[C@@H](O)[C@H](n4ccc5c(=O)[nH]c(N)nc54)O[C@@H]3COP(=O)(S)O[C@H]3[C@@H](O)[C@H](n4cnc5c(N)ncnc54)O[C@@H]3COP(=O)(S)O[C@H]3[C@@H](O)[C@H](n4cnc5c(N)ncnc54)O[C@@H]3CO)[C@@H](OP(=O)(S)OC[C@H]3O[C@@H](n4ccc5c(=O)[nH]c(N)nc54)[C@H](O)[C@@H]3OP(=O)(S)OC[C@H]3O[C@@H](n4ccc(N)nc4=O)[C@H](O)[C@@H]3OP(=O)(S)OC[C@H]3O[C@@H](n4ccc(=O)[nH]c4=O)[C@H](O)[C@@H]3OP(=O)(S)OC[C@H]3O[C@@H](n4ccc(=O)[nH]c4=O)[C@H](O)[C@@H]3OP(=O)(S)OCC(O)COP(=O)(S)O[C@H]3[C@@H](O)[C@H](n4ccc(=O)[nH]c4=O)O[C@@H]3COP(=O)(S)O[C@H]3[C@@H](O)[C@H](n4ccc(=O)[nH]c4=O)O[C@@H]3COP(=O)(S)O[C@H]3[C@@H](O)[C@H](n4ccc(N)nc4=O)O[C@@H]3COP(=O)(S)O[C@H]3[C@@H](O)[C@H](n4ccc5c(=O)[nH]c(N)nc54)O[C@@H]3COP(=O)(S)O[C@H]3[C@@H](O)[C@H](n4ccc(N)nc4=O)O[C@@H]3COP(=O)(S)O[C@H]3[C@@H](O)[C@H](n4cnc5c(N)ncnc54)O[C@@H]3COP(=O)(S)O[C@H]3[C@@H](O)[C@H](n4ccc5c(=O)[nH]c(N)nc54)O[C@@H]3COP(=O)(S)O[C@H]3[C@@H](O)[C@H](n4ccc(=O)[nH]c4=O)O[C@@H]3COP(=O)(S)O[C@H]3[C@@H](O)[C@H](n4ccc5c(=O)[nH]c(N)nc54)O[C@@H]3COP(=O)(S)O[C@H]3[C@@H](O)[C@H](n4cnc5c(N)ncnc54)O[C@@H]3COP(=O)(S)O[C@H]3[C@@H](O)[C@H](n4cnc5c(N)ncnc54)O[C@@H]3CO)[C@H]2O)c(=O)n1` (stereo not given in full) was run?
Answer: The Activity was “Active”.

Question: And the Activity (PBMC [2])?
Answer: The Activity was 105 pg/mL.

Question: And the Activity (PBMC [3])?
Answer: Its Activity is 57 pg/mL.

Question: And the Activity (Homo sapiens [4])?
Answer: Its Activity is “Active”.

Question: And the Activity (Homo sapiens [5])?
Answer: The Activity was “Active”.

Question: What about the Activity (Mus musculus) of the same compound?
Answer: The Activity was “Active”.

Question: And the Activity (Homo sapiens [6])?
Answer: Its Activity is “Active”.

Question: What about the Ratio (Homo sapiens [7]) of the same compound?
Answer: The Ratio was 32.3.

Question: And the Activity (PBMC [8])?
Answer: The Activity was 2540 pg/mL.

Question: What about the Activity (Homo sapiens [9]) of the same compound?
Answer: The Activity was “Active”.

Question: What about the Activity (Homo sapiens [10]) of the same compound?
Answer: The Activity was “Active”.

Question: What about the Activity (Homo sapiens [11]) of the same compound?
Answer: The Activity was “Active”.

Question: What about the Activity (PBMC [12]) of the same compound?
Answer: The Activity was “Dose-dependent effect”.

Question: What about the Activity (PBMC [13]) of the same compound?
Answer: Its Activity is “Dose-dependent effect”.

Question: And the Activity (PBMC [14])?
Answer: The Activity was 209 pg/mL.

Question: And the Activity (PBMC [15])?
Answer: Its Activity is 51500 pg/mL.

Question: What about the Activity (PBMC [16]) of the same compound?
Answer: The Activity was 1300 pg/mL.

Question: And the Activity (PBMC [17])?
Answer: Its Activity is 629 pg/mL.

Question: And the Activity (PBMC [18])?
Answer: Its Activity is “Dose-dependent effect”.

Question: And the Activity (PBMC [19])?
Answer: The Activity was 316 pg/mL.

Question: And the Activity (Homo sapiens [20])?
Answer: Its Activity is “Active”.

Question: What about the fold change (FC) [21] of the same compound?
Answer: The fold change (FC) was 22.6.

Question: What about the Activity (PBMC [22]) of the same compound?
Answer: The Activity was “Dose-dependent effect”.

Question: What about the Activity (PBMC [23]) of the same compound?
Answer: The Activity was “Dose-dependent effect”.

Question: What about the Activity (PBMC [24]) of the same compound?
Answer: The Activity was 6230 pg/mL.
